Compound activity: PubChem, several laboratories
Sampled rows, rich in hits. Any-hit rate of the full collection: about 4.2%.
ANO1 block – TMEM16A chloride channel inhibitors, primary screen, cell-based, HTS | Anoctamin-1 (Mus musculus), Q8BHY3 | HEK293 TMEM16A/YFP iodide influx fluorescence, ionomycin | normalized B-score (activity score, 25-100; higher = stronger inhibition) at 10 µM | actives 1.2% (n = 310,000) | AID 588511, 2011;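 active = ratio plate-corrected score three or more library SD toward inhibition, starting fluorescence score within five deviations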;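 also: score derived from kinetic fluorescence span divided by baseline fluorescence per well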
Target sequence (Q8BHY3 whole entry, looked up): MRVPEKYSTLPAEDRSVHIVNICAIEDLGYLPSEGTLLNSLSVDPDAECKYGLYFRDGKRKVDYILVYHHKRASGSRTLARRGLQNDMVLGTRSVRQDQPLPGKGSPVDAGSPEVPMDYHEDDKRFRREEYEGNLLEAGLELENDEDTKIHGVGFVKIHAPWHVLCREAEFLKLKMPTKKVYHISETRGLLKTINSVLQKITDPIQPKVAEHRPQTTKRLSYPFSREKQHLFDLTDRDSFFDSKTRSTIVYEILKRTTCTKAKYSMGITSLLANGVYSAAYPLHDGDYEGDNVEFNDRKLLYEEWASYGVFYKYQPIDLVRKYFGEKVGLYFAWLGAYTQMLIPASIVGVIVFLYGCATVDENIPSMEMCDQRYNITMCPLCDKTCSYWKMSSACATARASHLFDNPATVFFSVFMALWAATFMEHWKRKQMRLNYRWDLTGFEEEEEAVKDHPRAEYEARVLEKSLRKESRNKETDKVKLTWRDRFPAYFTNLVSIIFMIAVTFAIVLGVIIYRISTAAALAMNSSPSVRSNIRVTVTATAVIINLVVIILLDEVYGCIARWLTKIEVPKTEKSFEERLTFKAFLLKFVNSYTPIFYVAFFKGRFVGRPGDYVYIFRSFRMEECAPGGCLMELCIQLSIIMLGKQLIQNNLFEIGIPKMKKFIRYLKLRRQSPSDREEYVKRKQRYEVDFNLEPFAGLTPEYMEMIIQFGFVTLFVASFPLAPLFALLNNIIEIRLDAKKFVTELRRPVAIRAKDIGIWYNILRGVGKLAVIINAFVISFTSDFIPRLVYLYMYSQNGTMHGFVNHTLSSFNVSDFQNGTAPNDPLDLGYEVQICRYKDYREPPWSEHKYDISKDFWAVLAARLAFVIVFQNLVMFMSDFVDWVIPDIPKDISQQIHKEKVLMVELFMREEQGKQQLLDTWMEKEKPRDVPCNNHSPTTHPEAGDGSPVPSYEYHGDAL
UPR XBP1 act – activators of adaptive XBP1 UPR arm, primary screen, cell-based, CHO-XBP1 luciferase reporter, luminescence, uHTS; IRE1-XBP1 UPR activation; percent of tunicamycin response, DMSO as zero; activation, % at 20 µM; actives 0.33% (n = 330,000); AID 463104, 2010;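 active = versus positive control, 20 µM dose yields 30% or more activation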;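 also: 100% = tunicamycin at 10 µg/mL and 0% = DMSO only wells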
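Material: CHO-XBP1 cells stably carrying IRE1-XBP1-driven luciferase reporter / Amount: 1000 cells per well / Compound: 20 µM, 1% DMSO / Times: 6 h treatment, 37 °C / Detection: luciferase luminescence / Measure: % activation of reporter signal versus tunicamycin and DMSO controls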
CHOP inhibitor – inhibitors of CHOP promoter induction, primary screen, cell-based, unfolded protein response, luciferase reporter; inhibition, % at 10 µM; AID 2732, 2010; CHO-K1 CHOP-promoter luciferase, tunicamycin-induced, 15-18 h; actives 3.8% (n = 220,000);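 active = compounds that reduced the stress-induced luciferase reporter signal by more than about 70% of percent inhibition, limit read from the data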;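 also: 0% = tunicamycin plus vehicle and 100% = wells without tunicamycin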
CHOP UPR activ – activators of apoptotic CHOP UPR arm, primary screen, cell-based, CHO-CHOP luciferase reporter, luminescence, uHTS; actives 0.34% (n = 330,000); AID 449763, 2010; UPR activation; percent of tunicamycin response over DMSO baseline; activation, % at 10 µM;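 active = at 10 µM dose, activation of 40% or more, normalized to positive control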;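 also: 100% = tunicamycin at 10 µg/mL and 0% = DMSO alone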
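measured by = luciferase luminescence | assay system = CHO-CHOP cells, stable luciferase reporter of PERK-eIF2a-CHOP signalling | amount = 500 reporter cells seeded per well | timing = 6 h compound exposure at 37 °C after overnight seeding | controls = positive tunicamycin 10 µg/mL, negative DMSO alone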
Hep lipid drop – inhibitors of hepatocyte lipid droplet formation, primary screen, imaging, high-throughput imaging, BODIPY stain. AID 1656, 2009. inhibition, % at 6.5 µM. actives 0.4% (n = 240,000). AML12 mouse hepatocytes, oleate lipid droplets;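 active = lipid droplet intensity inhibited by at least 50%, with more than 500 cells counted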
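System: AML12 hepatocytes (mouse). Probe or stimulus: oleic acid at 100 µM to induce lipid droplet formation. Times: overnight treatment with compound plus oleate. Detection: Image-based BODIPY and DAPI two-channel analysis. Evaluation: percent inhibition of filter-corrected integrated lipid droplet intensity per well.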
ANO1 activ – TMEM16A chloride channel activators or potentiators, primary screen, cell-based, HTS. Anoctamin-1 (Mus musculus), Q8BHY3. HEK293 TMEM16A/YFP-H148Q/I152L, iodide quench fluorescence; hits give low values. B-score at 10 µM. actives 0.3% (n = 340,000);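 active = fluorescence-ratio B-score plate-corrected deviation score at least 3 library SD below zero, with starting fluorescence score within 5 deviations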;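 also: channel opened by trigger with iodide after compound preincubation; score built on the fluorescence ratio of max minus min over baseline; more negative score means more quench and so TMEM16A activation or potentiation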
CHOP inh conf – retest of CHOP induction inhibitors, confirmation, cell-based; CHO-CHOP promoter luciferase reporter, tunicamycin-induced, luminescence; inhibition, % at 10 µM; actives 45% (n = 2,100); shares compounds with CHOP inhibitor;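 active = mean of three repeat readings of reporter signal inhibition above a set limit, cut at about 70% in these data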;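 also: 0% = tunicamycin plus vehicle and 100% = wells lacking tunicamycin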
Starred values were filed as active, the others as inactive; i = inactive; . = no result shown; ! = not active in a repeat.

SMILES | ANO1 block | UPR XBP1 act | CHOP inhibitor | CHOP UPR activ | Hep lipid drop | ANO1 activ | CHOP inh conf
CC1=C(C(=O)Nc2ccc(C)cc2C)C(c2ccc(Cl)cc2)n2nc(C(=O)OC(C)C)nc2N1 (stereo not given) | i | 0 | 105* | 5 | 5 | i | 18
CCOC(=O)C1CCCCN1Cc1ccc(F)c(Br)c1 (stereo not given) | i | 0 | 106* | 0 | -11 | i | 16
O=C(O)COc1ccc(Br)cc1/C=N\Nc1ccccn1 | i | -4 | . | 5 | -1 | i | .
Cc1cc(NC(=O)c2cc(-c3ccccn3)nc3ccccc23)no1 | i | -2 | -7 | -1 | . | i | .
Cn1c(SCC(=O)N/N=C/c2ccc([N+](=O)[O-])s2)nnc1-c1ccccc1 | i | 4 | 105* | 10 | -5 | i | -8
Cc1noc(C)c1CSCC(=O)N1CCN(c2ccc(F)cc2)CC1 | i | -2 | 24 | 0 | . | i | .
CCOc1ccc(N(CC(=O)NCC2CCCO2)S(=O)(=O)c2ccc(SC)cc2)cc1 (stereo not given) | i | -1 | 16 | 0 | -12 | i | .
O=S(c1ccc2ccccc2c1)c1cnns1 (stereo not given) | i | -11 | 105* | -9 | . | i | 3
Cc1ccc(S(=O)(=O)N[C@@H](Cc2ccccc2)C(=O)CCl)cc1 | i | -5 | 108*! | 8 | 1 | i | -261
O=C(CCC(=O)c1ccc(Br)cc1)Nc1cccc(C(F)(F)F)c1 | i | -3 | 108* | -1 | . | i | -4
O=C(CSc1nc(C2CC2)nc2c1cnn2-c1ccccc1)Nc1c[nH]c(=O)[nH]c1=O | i | 12 | 96* | 1 | 7 | i | 48
Oc1ccc(Oc2ccc3c(C(F)(F)F)cc(C(F)(F)F)nc3n2)cc1 | i | -1 | 98* | 2 | . | i | 101*
CC(C)CC(=O)/C(=C\c1ccc(Cl)cc1Cl)n1cncn1 | . | . | 109* | . | -6 | -7.1* | 3
COc1c(CC=C(C)C)cc(C2CC(=O)c3c(O)cc(O)cc3O2)cc1CC=C(C)C (stereo not given) | i | 5 | 104* | 13 | 16 | i | 110*
Cc1ccc(-n2c(N)c(C(=O)Nc3c(C)n(C)n(-c4ccccc4)c3=O)c3nc4ccccc4nc32)cc1 | i | -2 | 107* | 0 | 7 | i | 55
CCOc1ccc(S(=O)(=O)N(C)CC(=O)N2CCN(CC)CC2)cc1 | i | 5 | . | 2 | 4 | i | .
CNc1nc(N)c([N+](=O)[O-])c(NC2CCCCC2)n1 | i | 9 | . | -2 | 24 | i | .
CCCCCCCCCCCCCCCCn1cc[n+](C)c1 | 25*! | 3 | 81* | 23 | -28 | i | 115*
CCCn1c(=S)[nH]c2cc(C(=O)N3CCc4ccccc4C3)ccc2c1=O | i | 2 | 102* | 0 | 7 | i | 14
CC(C)=NNc1nc(-c2ccc([N+](=O)[O-])cc2)cs1 | i | -1 | -4 | 6 | 6 | i | .
Cc1c(CCOC(=O)c2cc([N+](=O)[O-])cc([N+](=O)[O-])c2)sc[n+]1CC(=O)c1ccc(Br)cc1 | i | -4 | 9 | -2 | -16 | i | .
CC(c1ccccc1F)n1cc(C(=O)NCCCc2nc3ccccc3[nH]2)nn1 (stereo not given) | i | -4 | 97* | 0 | 0 | i | 20
COc1ccccc1NCC(O)Cn1c2ccccc2c2ccccc21 (stereo not given) | i | 0 | 100* | -1 | 0 | i | 41
COc1ccc2oc(=O)c(-c3cn4ccc(C)cc4n3)cc2c1 | i | 1 | 97* | 4 | -3 | i | -30
Cc1nc(C)c(C(=O)N2CCCC(C(=O)c3cc(F)ccc3F)C2)s1 (stereo not given) | i | -2 | . | 1 | -4 | i | .
SMILES | ANO1 block | UPR XBP1 act | CHOP inhibitor | CHOP UPR activ | Hep lipid drop | ANO1 activ | CHOP inh conf
Cn1c2ccccc2c2nnc(NN)nc21 | i | -2 | -7 | 0 | -6 | i | .
CN(C)c1ccc(-c2nc3ccccn3c2/N=C/c2ccc(Br)cc2)cc1 | i | -7 | 98* | -5 | 4 | i | 75*
O/N=C/c1cc(Cl)ccc1OCc1ccccc1Cl | i | 1 | 107* | 0 | . | i | 30
Cc1cccc(N2CC(C(=O)Nc3nnc(SCc4cccnc4)s3)CC2=O)c1 (stereo not given) | i | 0 | . | 1 | 1 | i | .
CCn1cnc2sc(-c3ccccc3)cc2c1=O | i | 7 | -6 | 5 | -2 | i | .
CCOC(=O)c1nc(S(C)(=O)=O)ncc1Cl | i | -9 | . | -7 | . | i | 92*
CCC1CCCCN1CCCNC(=O)c1cc2c(=O)oc3ccc(C)cc3c2s1 (stereo not given) | i | -2 | . | -1 | -5 | i | .
COc1cc(/C=C(\C#N)c2nc3ccccc3[nH]2)ccc1OC(=O)c1ccco1 | i | 17 | 27 | 7 | 19 | i | .
O=C(c1ccco1)N1CCN(c2c(-c3ccccc3)c3cc(Cl)ccc3[nH]c2=O)CC1 | i | -4 | 97* | 0 | 0 | i | 115*
COc1oc(-c2ccc(Cl)cc2)nc1C(F)(F)F | i | 0 | 103* | 34 | -6 | i | 71*
COC(=O)[C@H](CC(C)C)NC(=O)Cn1cnc2c(NCc3ccccc3)ncnc21 | . | 1 | . | 3 | . | . | .
O=C1NC(=S)S/C1=C\C=C\c1ccc([N+](=O)[O-])o1 | . | . | 105* | . | -55 | i | 117*
O=C(Nc1cccc(Cl)c1)Nc1ccnc(-c2cccnc2)n1 | i | 3 | 105* | 2 | 12 | i | 105*
O=C(Nc1cccc(Cl)c1)C1CCCN(S(=O)(=O)c2ccc(F)cc2)C1 (stereo not given) | i | -2 | 99* | -2 | 14 | i | 42
S=c1sc2ccccc2n1CCc1ccncc1 | i | 2 | . | 0 | . | i | .
CCCN(CC(=O)Nc1ccc(C(N)=O)cc1)CC(=O)Nc1ccc(F)c(F)c1F | i | 4 | . | 0 | 5 | i | .
